Reference: publication PMC10499406 (Clinical and Translational Science, 2023)
Like-named read-outs stand apart in the source and are kept apart here.

How the values were obtained:
CYP3A4 [1] = test system: CYP3A4
[2] = for DN AUC0–last / CL/F: SAD, fasted, n = 6, mean
[3] = 600 mg, high‐fat vs fasted
Urinary PK = assay type: in vivo, human; conditions: multiple b.i.d. dosing (MAD)
IL‐18 = assay: Ex vivo LPS/ATP stimulation of whole blood from participants: IL‐18 production; assay type: cell-based, human
IL‐1β [4] = assay: Ex vivo LPS/ATP stimulation of whole blood from participants: IL‐1β production; assay type: cell-based, human; conditions: for maximum mean inhibition of IL‐1β production: relative to baseline
Method in brief: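 Whole blood from participants was drawn predose and at postdose timepoints. MAD dosing was oral 300 or 900 mg b.i.d. on days 1–6 plus one morning dose on day 7, fasted. Blood was stimulated ex vivo with an LPS plus ATP cocktail. Secreted IL-1β was the mean of two technical replicates. Inhibition = [1−(postdose/predose stimulated level)]×100%. IC90 came from a sigmoid Emax fit against time-matched plasma drug levels (HPLC-MS/MS).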

clinical [5] = conditions: human, in vivo, po
human whole blood = conditions: cited from earlier work
[6] = cited from earlier work
[7] = cynomolgus monkey, 4‐week study; cited from earlier work
clinical [8] = conditions: human, in vivo, n = 6, mean; for AUC: AUC0–tau; for Cmax: C max
[9] = for C min: steady‐state (day 7), n = 6, mean
clinical [10] = conditions: human, in vivo, 600 mg, fasted period, n = 8, mean
[11] = Safety: adverse events and laboratory findings in healthy volunteers; assay type: in vivo, human
Method in brief: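 Healthy volunteers receiving at least one dose of study drug formed the safety population. End points were incidence and severity of AEs, and baseline changes in vital signs, clinical laboratory tests and 12-lead ECG. DDI stage: one cohort of nine, test compound given fasted with co-administered midazolam. Other stages: single oral 150–1800 mg; 300 or 900 mg b.i.d.; 600 mg fasted then after high-fat meal.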

CYP3A4 [12] = assay: In vitro CYP3A4 induction assays and preliminary PBPK modeling; assay type: in vitro ADME; conditions: unpublished data
CYP3A4 [13] = assay: clinical; conditions: human, in vivo
IL‐1β [14] = conditions: patients with atherosclerosis and residual inflammation ref 8; cited from earlier work
[15] = Plasma PK of metabolite indacenyl amine after GDC‐2394; assay type: in vivo, human
[16] = single 150‐mg, 450‐mg and 900‐mg doses
[17] = single doses of 600 mg, both fasted and high‐fat periods
[18] = 300 mg, MAD 300 mg b.i.d., first dose (day 1)
[19] = 300 mg, MAD 300 mg b.i.d., steady‐state (day 7)
[20] = 900 mg, MAD 900 mg b.i.d., first dose (day 1)
[21] = 900 mg, MAD 900 mg b.i.d., steady‐state (day 7)
[22] = 1‐hydroxymidazolam, day 10 vs day 1
[23] = midazolam 5 mg alone (reference, day 1), analyte 1‐hydroxymidazolam, n 9

CN[C@@H]1COc2c(S(=O)(=O)NC(=O)Nc3c4c(cc5c3CCC5)CCC4)cnn2C1 [GDC‐2394, (S)‐N‐((1,2,3,5,6,7‐hexahydro‐s‐indacen‐4‐yl)carbamoyl)‐6‐(methylamino)‐6,7‐dihydro‐5H‐pyrazolo[5,1‐b][1,3]oxazine‐3‐sulfonamide]
CYP3A4 induction potential / impact on systemic exposure of midazolam and 1‐hydroxymidazolam (CYP3A4 [1]; human, in vivo): minimal CYP3A4 induction potential
CYP3A4 induction potential / impact on systemic exposure of midazolam and 1‐hydroxymidazolam (CYP3A4 [1]; in vivo): did not have an apparent impact
observed AUC relative to the preclinical prediction ([2]; 150‐mg starting dose): approximately three‐fold
DN AUC0–last ([2]; single oral 150 mg): 356 ng·h/mL/mg
CL/F ([2]; single oral 450 mg): 3390 mL/h
DN AUC0–last ([2]; single oral 450 mg): 307 ng·h/mL/mg
CL/F ([2]; single oral 900 mg): 3040 mL/h
DN AUC0–last ([2]; single oral 900 mg): 352 ng·h/mL/mg
CL/F ([2]; single oral 1800 mg): 2590 mL/h
DN AUC0–last ([2]; single oral 1800 mg): 410 ng·h/mL/mg
increases in systemic exposure with dose (dose‐normalized Cmax and AUC0–last) ([2]; single oral doses 150–1800 mg): approximately dose proportional
apparent clearance, range of mean values ([2]; single oral doses across 150–1800 mg): 2590 to 3390 mL/h
decrease of AUC0–inf with a high‐fat meal [3]: 14%
decrease of AUC0–last with a high‐fat meal [3]: 14%
decrease of Cmax with a high‐fat meal [3]: ~ 16%
mean fraction of drug excreted in urine 0 to 12 h postdose on day 7, range (Urinary PK): 12.3% to 14.8
mean inhibition of IL‐18 production across most of the 7‐day dosing period (IL‐18; 900‐mg b.i.d.): greater than 99%
IC90 (IL‐18; Homo sapiens, read-out: estimated plasma IC90 for IL‐18 inhibition): ~2500 nM
inhibition of IL‐18 production (in words) (IL‐18; all SAD cohorts): Near‐complete or complete inhibition
time for which IL‐18 inhibition was sustained (IL‐18; [16]): ~ 8 h
time for which IL‐18 inhibition was sustained (IL‐18; single 1800‐mg dose): ~ 24 h
mean inhibition of IL‐1β production sustained over the 7‐day dosing period (IL‐1β [4]; 300 mg b.i.d.): greater than 95%
mean inhibition of IL‐1β production sustained over the 7‐day dosing period (IL‐1β [4]; 900 mg b.i.d.): greater than 99%
IC90 (IL‐1β [4]; Homo sapiens, read-out: estimated plasma IC90 for IL‐1β inhibition): ~2500 nM
maximum mean inhibition of IL‐1β production (IL‐1β [4]; single 150‐mg dose): greater than 97%
time for which maximum mean IL‐1β inhibition was sustained (IL‐1β [4]; [16]): ~ 8 h
maximum mean inhibition of IL‐1β production (IL‐1β [4]; single 450‐mg dose): greater than 97%
maximum mean inhibition of IL‐1β production (IL‐1β [4]; single 900‐mg dose): greater than 99%
mean inhibition of IL‐1β production (IL‐1β [4]; single dose of 1800 mg): greater than or equal to 99%
time for which mean IL‐1β inhibition was sustained (IL‐1β [4]; single dose of 1800 mg): ~ 24 h
mean inhibition of IL‐1β production (IL‐1β [4]; [17]): greater than 99%
time for which mean IL‐1β inhibition was sustained (IL‐1β [4]; [17]): 8 h
half-life (clinical [5]): 4.1 to 8.6 h
AUC(0-t) (clinical [5]; 150 mg): 53.5 µg·h/mL
Cmax (clinical [5]; 150 mg): 8110 ng/mL
Tmax (clinical [5]; 150 mg): 2.1 h
Vd/F (clinical [5]; 150 mg): 16.7 L
half-life (clinical [5]; 150 mg): 4.1 h
AUC(0-inf) (clinical [5]; 450 mg): 138 µg·h/mL
AUC(0-t) (clinical [5]; 450 mg): 138 µg·h/mL
Cmax (clinical [5]; 450 mg): 22900 ng/mL
Tmax (clinical [5]; 450 mg): 2 h
Vd/F (clinical [5]; 450 mg): 30.2 L
half-life (clinical [5]; 450 mg): 5.8 h
AUC(0-inf) (clinical [5]; 900 mg): 317 µg·h/mL
AUC(0-t) (clinical [5]; 900 mg): 317 µg·h/mL
Cmax (clinical [5]; 900 mg): 50400 ng/mL
Tmax (clinical [5]; 900 mg): 2 h
Vd/F (clinical [5]; 900 mg): 34.9 L
half-life (clinical [5]; 900 mg): 6.8 h
AUC(0-inf) (clinical [5]; 1800 mg): 739 µg·h/mL
AUC(0-t) (clinical [5]; 1800 mg): 738 µg·h/mL
Cmax (clinical [5]; 1800 mg): 101000 ng/mL
Tmax (clinical [5]; 1800 mg): 4 h
Vd/F (clinical [5]; 1800 mg): 32.1 L
half-life (clinical [5]; 1800 mg): 8.6 h
in vitro human whole blood IC90 (human whole blood): 0.639 µg/mL
IC90 (human whole blood; read-out: in vitro human whole blood IC90): 1480 nM
blood:plasma ratio [6]: 0.6
no‐observed‐adverse‐effect level (NOAEL) [7]: 600 mg/kg/day
AUC (clinical [8]; [18]): 82 µg·h/mL
AUC (clinical [8]; [19]): 92.2 µg·h/mL
Cmax (clinical [8]; [18]): 15300 ng/mL
Cmax (clinical [8]; [19]): 16400 ng/mL
AUC (clinical [8]; [20]): 301 µg·h/mL
AUC (clinical [8]; [21]): 327 µg·h/mL
Cmax (clinical [8]; [20]): 52700 ng/mL
Cmax (clinical [8]; [21]): 51000 ng/mL
C min ([9]; MAD 300 mg b.i.d.): 1820 ng/mL
C min ([9]; MAD 900 mg b.i.d.): 9080 ng/mL
interindividual variability of PK parameters, %CVs ([9]; MAD stage): less than 50%
likely achievement of steady‐state ([9]; MAD, both cohorts, from trough concentrations): ≤ 2 days
accumulation ratios for Cmax and AUC0–tau ([9]; both MAD cohorts (300 and 900 mg b.i.d.), steady‐state vs day 1): ~ 1
Cmax (clinical [10]; C max, FE 600 mg single dose): 28000 ng/mL
half-life (clinical [10]; T 1/2, FE 600 mg single dose): 5.3 h
participants with events consistent with hepatic injury ([11]; DDI stage, after completion of GDC‐2394 dosing): Three
time to recovery from severe DILI ([11]; DDI stage, both participants): ≤ 3 months
total number of events considered related to study treatment ([11]; DDI stage, n = 9): 14
peak elevation of ALT ([11]; MAD 900 mg b.i.d., one subject, day 14): 1.67 × the upper limit of normal [ULN]
Subjects with at least one AE leading to dose modification/interruption ([11]; MAD, all GDC‐2394 (n = 12)): 0
Subjects with at least one AE leading to withdrawal from treatment ([11]; MAD, all GDC‐2394 (n = 12)): 0
Subjects with at least one AE with fatal outcome ([11]; MAD, all GDC‐2394 (n = 12)): 0
Subjects with at least one grade 3–5 AE (at greatest intensity) ([11]; MAD, all GDC‐2394 (n = 12)): 0
Subjects with at least one related AE ([11]; MAD, all GDC‐2394 (n = 12)): 4 (33.3%)
Subjects with at least one related serious AE ([11]; MAD, all GDC‐2394 (n = 12)): 0
Subjects with at least one serious AE ([11]; MAD, all GDC‐2394 (n = 12)): 0
Total number of AEs ([11]; MAD, all GDC‐2394 (n = 12)): 18
Total number of deaths ([11]; MAD, all GDC‐2394 (n = 12)): 0
Total number of subjects with at least one AE ([11]; MAD, all GDC‐2394 (n = 12)): 8 (66.7%)
Total number of subjects withdrawn from study due to an AE ([11]; MAD, all GDC‐2394 (n = 12)): 0
Subjects with at least one AE leading to dose modification/interruption ([11]; SAD, all GDC‐2394 (n = 24)): 0
Subjects with at least one AE leading to withdrawal from treatment ([11]; SAD, all GDC‐2394 (n = 24)): 0
Subjects with at least one AE with fatal outcome ([11]; SAD, all GDC‐2394 (n = 24)): 0
Subjects with at least one grade 3–5 AE (at greatest intensity) ([11]; SAD, all GDC‐2394 (n = 24)): 0
Subjects with at least one related AE ([11]; SAD, all GDC‐2394 (n = 24)): 6 (25.0%)
Subjects with at least one related serious AE ([11]; SAD, all GDC‐2394 (n = 24)): 0
Subjects with at least one serious AE ([11]; SAD, all GDC‐2394 (n = 24)): 0
Total number of AEs ([11]; SAD, all GDC‐2394 (n = 24)): 22
Total number of deaths ([11]; SAD, all GDC‐2394 (n = 24)): 0
Total number of subjects with at least one AE ([11]; SAD, all GDC‐2394 (n = 24)): 14 (58.3%)
Total number of subjects withdrawn from study due to an AE ([11]; SAD, all GDC‐2394 (n = 24)): 0
CYP3A4 induction potential (CYP3A4 [12]): mild‐to‐moderate

Cc1ncc2n1-c1ccc(Cl)cc1C(c1ccccc1F)=NC2 [Midazolam, midazolam, reference compound]
AUC0–inf GMR (CYP3A4 [1]; human, in vivo): 97%
AUC0–inf GMR (test/reference), estimate (CYP3A4 [1]; human, in vivo): 0.97
AUC0–last GMR (CYP3A4 [1]; human, in vivo): 101%
AUC0–last GMR (test/reference), estimate (CYP3A4 [1]; human, in vivo): 1.01
C max GMR (test/reference), estimate (CYP3A4 [1]; human, in vivo): 1.12
Cmax GMR (CYP3A4 [1]; human, in vivo): 112%
AUC(0-inf) (CYP3A4 [13]): 0.056 µg·h/mL
AUC(0-t) (CYP3A4 [13]): 0.0538 µg·h/mL
Cmax (CYP3A4 [13]): 25.6 ng/mL
AUC(0-inf) (CYP3A4 [13]; 5 mg): 0.0578 µg·h/mL
AUC(0-t) (CYP3A4 [13]; 5 mg): 0.0534 µg·h/mL
Cmax (CYP3A4 [13]; 5 mg): 22.9 ng/mL

canakinumab: an anti‐IL‐1β antibody
frequency of cardiovascular events (IL‐1β [14]): significantly reduced

OCc1ncc2n1-c1ccc(Cl)cc1C(c1ccccc1F)=NC2 [1‐hydroxymidazolam]
AUC0–inf GMR (CYP3A4 [1]; [22]): 90%
AUC0–last GMR (CYP3A4 [1]; [22]): 88%
Cmax GMR (CYP3A4 [1]; [22]): 92%
AUC0–inf, geometric LS mean (CYP3A4 [1]; [23]): 0.0203 µg·h/mL
AUC0–last, geometric LS mean (CYP3A4 [1]; [23]): 0.0188 µg·h/mL
C max, geometric LS mean (CYP3A4 [1]; [23]): 9.25 ng/mL

Nc1c2c(cc3c1CCC3)CCC2 [indacenyl amine, 1,2,3,5,6,7‐hexahydro‐s‐indacen‐4‐amine]
day 7 predose indacenyl amine concentration, range ([15]; MAD 900‐mg b.i.d. cohort): 65.8 to 158 ng/mL
half-life ([15]; human, plasma, oral): 36 to 49 h
